# Scp1 inh: Scp-1 phosphatase inhibitors, primary screen, biochemical, colorimetric, uHTS. Carboxy-terminal domain RNA polymerase II polypeptide A small phosphatase 1 (Homo …. Recombinant Scp1, phosphopeptide, malachite green phosphate absorbance. inhibition, % at 20 µM. 0.88% of 340,000 active. AID 493091, 2011;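 active means inhibition above about 50% at 20 µM, limit read from the data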;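 further: plate controls were DMSO wells with enzyme for no effect and wells lacking enzyme for full effect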
#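 Test system: SCP-1 phosphatase catalytic domain, residues 76-261; measured by: colorimetric phosphate reagent with accelerator and stabiliser, absorbance at 630 nm; timing: enzyme reaction 45 min at room temperature, colour 5 min, stabilisation 30 min; also added: Phosphorylated 17-residue peptide substrate; compound dosing: one concentration, 20 µM, with 1.0% DMSO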
# STEP inh: STEP phosphatase inhibitors, primary screen, biochemical, fluorescence intensity, uHTS | AID 588621, 2011 | inhibition, % at 20 µM | Tyrosine-protein phosphatase non-receptor type 5 (Homo sapiens), P54829 | recombinant STEP, OMFP fluorogenic substrate | 0.25% of 360,000 active;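 active means inhibition at 20 µM, scaled per plate between control wells, above about 37%, limit read from the data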;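 further: 0% = DMSO with enzyme and substrate and 100% = substrate only without enzyme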
#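 medium = Bis-Tris buffer pH 6.0, 2.5 mM DTT, 0.005% Tween 20 | test system = STEP (striatal-enriched tyrosine phosphatase) enzyme, cell-free | measure = normalized % inhibition | compound dosing = 20 µM, 1% DMSO | also added = 25 µM OMFP | schedule = reaction 20 min, ambient temperature | measured by = fluorescence read at 480 nm ex / 540 nm em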
# SUMO HTRF inh: inhibitors of in vitro SUMOylation cascade, primary screen, biochemical, HTRF, uHTS; SUMO-conjugating enzyme UBC9 (Homo sapiens), P63279; HTRF SUMOylation assay, SAE1/SAE2 + UBC9; inhibition, % at 35 µM; 0.36% of 290,000 active; AID 2006, 2009; in the data active means inhibition above about 50%, passing the limit was not always enough
# LMPTP block: LMPTP phosphatase inhibitors, primary screen, biochemical, fluorescence intensity, uHTS | Low molecular weight phosphotyrosine protein phosphatase (Homo sapiens), P24666 | recombinant LMPTP-A, OMFP fluorogenic substrate | inhibition, % at 20 µM | 0.22% of 360,000 active;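 active means compounds that cut the enzyme signal by at least half of the control window in the single-dose screen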;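 further: plate controls were DMSO wells with enzyme plus substrate for no effect and substrate without enzyme for full effect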
#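 Assay system: LMPTP-A, protein tyrosine phosphatase of low molecular weight / Medium: pH 6.0 Bis-Tris buffer with DTT and Triton X-100 / Schedule: 50 min enzyme reaction at room temperature, protected from light / Measured by: endpoint fluorescence intensity from OMFP dephosphorylation / Read-out basis: % inhibition relative to no-enzyme and uninhibited control wells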
# DNMT1 block: human DNMT1 methyltransferase inhibitors, primary screen, biochemical, molecular beacon, fluorescence, HinP1I cleavage, uHTS. inhibition (reported as % activation of signal), % at 10 µM. 0.83% of 360,000 active. DNA (cytosine-5)-methyltransferase 1 (Homo sapiens), P26358; in the data active means inhibition above about 50%
# Target sequence (P26358 504-1616 limits assumed): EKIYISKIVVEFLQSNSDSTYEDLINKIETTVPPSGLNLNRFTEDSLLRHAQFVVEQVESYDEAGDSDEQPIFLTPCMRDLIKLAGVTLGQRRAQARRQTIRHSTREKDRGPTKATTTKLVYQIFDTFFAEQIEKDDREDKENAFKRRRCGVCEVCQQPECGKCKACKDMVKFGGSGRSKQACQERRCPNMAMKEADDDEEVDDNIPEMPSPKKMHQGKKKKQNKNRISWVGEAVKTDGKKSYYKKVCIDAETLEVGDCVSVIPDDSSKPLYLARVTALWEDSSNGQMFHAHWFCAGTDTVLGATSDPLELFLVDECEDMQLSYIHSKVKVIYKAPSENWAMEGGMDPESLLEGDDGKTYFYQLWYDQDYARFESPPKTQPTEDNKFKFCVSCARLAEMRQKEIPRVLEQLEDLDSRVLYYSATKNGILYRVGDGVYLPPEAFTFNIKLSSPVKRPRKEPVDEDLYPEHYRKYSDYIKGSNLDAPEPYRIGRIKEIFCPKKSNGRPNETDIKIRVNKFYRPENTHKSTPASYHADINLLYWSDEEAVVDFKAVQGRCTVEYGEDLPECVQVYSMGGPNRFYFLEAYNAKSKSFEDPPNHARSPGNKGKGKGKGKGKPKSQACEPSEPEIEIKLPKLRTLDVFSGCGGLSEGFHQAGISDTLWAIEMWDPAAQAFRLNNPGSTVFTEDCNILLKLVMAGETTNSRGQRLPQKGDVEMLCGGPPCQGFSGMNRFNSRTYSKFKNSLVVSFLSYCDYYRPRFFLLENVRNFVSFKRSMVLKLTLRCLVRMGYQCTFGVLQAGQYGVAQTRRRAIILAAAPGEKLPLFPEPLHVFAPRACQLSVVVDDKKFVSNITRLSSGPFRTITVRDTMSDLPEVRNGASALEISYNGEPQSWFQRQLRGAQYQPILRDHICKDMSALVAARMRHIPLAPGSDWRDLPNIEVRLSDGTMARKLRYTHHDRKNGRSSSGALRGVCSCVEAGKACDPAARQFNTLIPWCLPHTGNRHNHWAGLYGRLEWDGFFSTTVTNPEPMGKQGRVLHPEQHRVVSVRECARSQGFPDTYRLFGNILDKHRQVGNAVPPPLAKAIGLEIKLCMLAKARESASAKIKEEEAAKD
# SUMO1-SIM PPI: modulators of SUMO1 protein-protein interactions, primary screen, biochemical, uHTS; SUMO1 binding to a labelled peptide, TR-FRET, 1 h; inhibition, % at 20 µM; AID 602429, 2012; 0.33% of 360,000 active; in the data active means inhibition above about 37%
# DNMT1 interf DR: spectral interference with molecular beacon fluorescence, dose response, artefact control for DNMT1 inhibitor project, biochemical, fluorescent molecular beacon | AID 602382, 2012 | shares compounds with DNMT1 block | IC50, µM | 200 tested, under 10 active | spectral interference counter-screen; call rule not given here
# DNMT1 confirm: DNMT1 methyltransferase inhibitor retest, confirmation, biochemical, molecular beacon, fluorescence, single concentration. shares compounds with DNMT1 block. DNMT1 molecular beacon HinP1I cleavage. inhibition, % at 10 µM. 8% of 2,300 active. AID 602385, 2012;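 active means average inhibition of at least 30% in the single-concentration confirmation test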
# DNMT1 interf: counter-screen for DNMT1 inhibitors: spectral interference | shares compounds with DNMT1 block | DNMT1 molecular beacon spectral interference counterscreen, fluorescence 485/520 | activation (fluorescence interference), % at 10 µM | 1% of 2,300 active | AID 602387;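 active means activation of at least 30% at 10 µM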;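 further: DNMT1 catalytic domain with a HinP1I cleavage step and a FAM/dabcyl DNA beacon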
# Active calls of the source: *; / = no result shown. Rows were chosen to be rich in hits. Some 1.9% of all compounds tested hit in one or more screens of this group.
SMILES,Scp1 inh,STEP inh,SUMO HTRF inh,LMPTP block,DNMT1 block,SUMO1-SIM PPI,DNMT1 confirm,DNMT1 interf,others
O=C(NCc1cccnc1)c1[nH]c(C(F)(F)F)nc1-c1ccccc1,/,2.0,/,-1.2,2.1,2.9,/,/,
O=C(Nc1ccc(F)cc1)C(c1cc2ccccc2o1)N1CCN(C(=O)c2ccco2)CC1 (stereo not drawn),/,/,/,-0.8,/,7.6,/,/,
COc1ccc(S(=O)(=O)N2CCN(C(=O)C3COc4ccccc4O3)CC2)cc1 (stereo not drawn),64.1*,34.9,/,55.8*,95.3*,18.9,53.7*,2.3,DNMT1 interf DR=>99
COc1ccccc1CNC(=O)COC(=O)C12CC3CC(CC(O)(C3)C1)C2,0.5,-0.5,/,-0.7,1.6,-1.7,/,/,
COCCn1c(-c2ccc(OC)cc2)c(-c2ccc(OC)cc2)oc1=O,-6.8,-1.3,25.5,0.2,0.2,1.2,/,/,
Cc1cccc(C)c1OCC(=O)Nc1cccc(-c2nnc(-c3ccccc3)o2)c1,-8.2,2.9,-17.1,1.0,-5.1,2.6,/,/,
Cc1ccc(C(=O)Nc2ccncc2)c(Cl)c1,5.5,-0.6,1.4,-1.6,-0.5,-4.4,/,/,
c1cnc2nc3c4ccccc4c4ccccc4c3nc2c1,13.2,-1.6,/,8.4,51.5*,35.6,-0.5,-0.1,
COC(=O)[C@@]12CCCN1[C@H](c1ccc(-c3ccccc3)cc1)[C@@H]1C(=O)N(C)C(=O)[C@@H]12,-6.5,0.0,/,0.0,-7.0,2.1,/,/,
Cc1cc(/C=N/Nc2ccc([N+](=O)[O-])cn2)c(C)n1-c1ccc(C(=O)O)cc1,57.0*,6.1,/,12.0,61.4*,10.2,3.9,0.9,
CN(C)S(=O)(=O)c1ccc(C(=O)NCC(C)(C)CN=C2NS(=O)(=O)c3ccccc32)cc1,-8.1,-0.2,7.3,-1.3,0.3,6.2,/,/,
CCOC(=O)CSc1nsc(SCC(=O)OCC)c1C#N,-1.8,-0.7,-33.3,-0.5,76.3*,-3.8,-0.6,4.7,
Cc1ccc(C)c(NC(=S)c2ccc3ccccc3n2)c1,-10.1,1.2,-20.0,2.6,2.2,-3.3,/,/,
CC1(C(=O)NNC(=O)c2ccc(=O)oc2)CC1Br (stereo not drawn),28.3,8.2,6.9,-1.0,74.6*,21.1,3.7,3.0,
CN(Cc1ccccc1)c1ccc(C(CC(N)=O)NC(=O)Cc2ccc(Br)cc2)cc1[N+](=O)[O-] (stereo not drawn),-5.9,3.6,44.6,2.5,80.2*,4.3,-3.9,-4.1,
Cc1cccc(NC(=O)CN2C(=O)S/C(=C\c3ccccn3)C2=O)c1,-3.6,3.1,-0.6,1.7,12.3,-0.7,/,/,
COc1cccc(C(=O)Nc2cccc(-c3nnc(-c4ccco4)o3)c2)c1,-17.1,0.2,15.8,3.3,-4.5,7.4,/,/,
CCCc1nnc(NS(=O)(=O)c2ccc(OC)cc2)s1,3.5,-3.2,-4.1,1.2,72.5*,1.1,2.4,2.1,
Cc1cc(-c2ccc(NC(=O)[C@@H]3CCCC[C@@H]3C(=O)O)c(C)c2)ccc1NC(=O)[C@@H]1CCCC[C@@H]1C(=O)O,-5.3,-0.4,3.0,-0.6,-1.7,4.0,/,/,
Cc1cccc(OCC(=O)Nc2ccc(N3CCCC3)cc2)c1C,-6.6,2.7,4.9,3.3,58.9*,-26.1,20.7,-5.1,DNMT1 interf DR=>99
Cc1ccnc(NC(=O)COC(=O)C23CC4CC(CC(C4)C2)C3)n1,15.7,4.3,12.3,1.3,70.5*,13.7,11.1,1.2,
Cc1cc(C)cc(Nc2nc3c(S(=O)(=O)c4ccccc4)nnn3c3ccccc23)c1,-1.2,3.3,11.9,-0.9,53.9*,-3.7,2.7,-4.0,
O=C(CCc1ccc(S(=O)(=O)N2CCOCC2)cc1)OCc1nc2ccccc2s1,-2.2,-0.8,5.5,-0.8,98.9*,1.9,8.5,8.3,
Cc1cc(C)c(NC(=O)COC(=O)c2cccc3c2C(=O)c2ccccc2C3=O)c(C)c1,-7.8,3.3,-2.5,3.0,-2.1,-15.0,/,/,
CCOc1ccc(S(=O)(=O)N(C)CC(=O)N2CCN(CC)CC2)cc1,-2.3,-0.2,7.5,-1.7,2.1,-0.1,/,/,
SMILES,Scp1 inh,STEP inh,SUMO HTRF inh,LMPTP block,DNMT1 block,SUMO1-SIM PPI,DNMT1 confirm,DNMT1 interf,others
N#Cc1cccc(NC(=O)c2cc(C3CCCCN3S(=O)(=O)c3ccccc3)on2)c1 (stereo not drawn),/,-0.8,/,0.1,4.3,-0.8,/,/,
c1ccc(-c2cc(-c3nnc4n3N=C(c3ccc5ccccc5c3)CS4)[nH]n2)cc1,3.1,6.1,3.2,2.7,55.4*,-5.5,5.5,-3.8,
COc1ccc([N+](=O)[O-])cc1NC(=O)c1cc(C)c(C)o1,8.7,0.7,8.4,-0.9,0.4,1.0,/,/,
C[C@H](CO)N1C[C@H](C)[C@H](CN(C)Cc2cccc(O)c2)OCc2ccccc2-c2c(n(C)c3ccccc23)C1=O,/,6.1,/,-1.2,-17.6,4.1,/,/,
CCOC(=O)C1=CCN(S(=O)(=O)c2ccccc2C)C1c1cccc(Cl)c1 (stereo not drawn),/,/,/,2.1,/,2.1,/,/,
COC(=O)CC1OCC=C2CN3CCC45C6=CC(=O)C(=O)C([N+](=O)[O-])=C6NC4C1C2CC35 (stereo not drawn),/,9.8,/,13.3,85.5*,31.9,52.6*,-10.2,DNMT1 interf DR=>99
COc1cccc2cc(-c3cc(=O)oc4cc(C)c(OCC(C)=O)cc34)oc12,1.1,-1.7,2.2,-0.4,63.1*,1.3,0.5,-2.1,
O=C(C[C@H]1C/C=C\C[C@H](NC(=O)OCC2c3ccccc3-c3ccccc32)C(=O)O[C@H](c2ccccc2)CNC1=O)N[C@H](CO)Cc1ccccc1,1.9,-1.1,/,-1.1,56.7*,-1.8,5.9,-4.3,
OC(CN1CCOCC1)c1ccc(F)cc1 (stereo not drawn),-0.9,-1.5,13.1,-1.5,77.0*,-0.2,3.2,2.0,
CN(c1cccc(NC(=O)c2ccc(N(C)S(=O)(=O)c3ccccc3)cc2)c1)S(C)(=O)=O,-15.4,0.1,-10.1,1.5,-8.4,-3.2,/,/,
COc1cc(NC(C)=O)ccc1-c1cc2ccccc2oc1=O,-6.2,-0.9,40.5,0.4,-10.2,-15.6,/,/,
CCCCn1c(N)c(N(CCOC)C(=O)C2CCN(S(=O)(=O)c3ccc(Cl)cc3)CC2)c(=O)[nH]c1=O,9.3,-2.1,9.1,-3.2,-1.3,-4.2,/,/,

# Screening results deposited in PubChem BioAssay by Sanford-Burnham Center for Chemical Genomics.
